Molecular target: T1, Phospholipase A2, membrane associated (Homo sapiens, UniProt P14555)
T1 sequence (P14555 whole entry): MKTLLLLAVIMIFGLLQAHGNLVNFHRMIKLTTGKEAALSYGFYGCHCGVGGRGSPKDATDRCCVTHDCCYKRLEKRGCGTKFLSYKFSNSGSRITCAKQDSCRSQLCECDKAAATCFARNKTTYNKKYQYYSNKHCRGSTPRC
Assay: Inhibition of sPLA2-IIA (unknown origin)-integrin alphaVbeta3 interaction in human K562 cells pretreated for 30 mins to immobilized sPLA2 before adding cells by phosphatase assay
How it was run: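 Wells coated with sPLA2-IIA and blocked with BSA were preincubated with compound (10 to 500 μM) for 30 min. Integrin αvβ3-transfected K562 erythroleukemia cells were then added for 1 h at 37 °C, and bound cells were quantified by phosphatase assay. IC50 and maximum inhibition were derived from dose-response experiments.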

**Q.** For `Cc1nc(NC(=O)c2ccccc2)sc1-c1cc(C(=O)NCC(=O)O)[nH]n1`, which IC50 is on record?
**A.** 241 µM
